Measurements gathered from unrelated publications.
Lines come from different studies, so protocols differ. pIC50: −log10 of the molar value.
Cell line: MDA-MB-231
Read-out: cell growth or viability

The pIC50 of `COc1cc(Nc2nccc(-c3cnn4nc(OC)ccc34)n2)cc(C(F)(F)F)c1` is reported as 5.74 (ATP luminescence).
`CCn1c(-c2nnc(NC(=O)c3cc4c([nH]c5ccccc54)c(-c4cc(OC)c(OC)c(OC)c4)n3)s2)cc2ccccc21` gave a pIC50 of 5.06 (MTT; 72 h).
For `COC1=C2C[C@@H](C)C[C@H](OC)[C@H](O)[C@@H](C)/C=C(\C)[C@H](OC(N)=O)[C@@H](OC)/C=C\C=C(/C)C(=O)NC(=CC1=O)C2=O`, the pIC50 was 7.19 (MTT).
For `C[C@@H]1C[C@@H](c2ccc(Br)cc2)c2c(cc3ccccn23)C(=O)O1` (racemic), the pIC50 was 4.66 (resazurin; 72 h).
`C=CC1=C(C)c2cc3[nH]c(cc4nc(cc5[nH]c(cc1n2)c(C)c5CCC(=O)O)C(CCC(=O)O)=C4C)c(C)c3C=C` gave a pIC50 of under 4.00 (4 h; dark).
With `C[C@@H]1C[C@H](c2cccc(Cl)c2)c2c(cc3ccccn23)C(=O)O1` (racemic) the pIC50 was 4.44 (resazurin; 72 h).
`Nc1ccn([C@@H]2O[C@H](CO)[C@@H](O)C2(F)F)c(=O)n1` has a pIC50 of 5.35 (resazurin; 72 h).
With `Clc1ccc(-c2nc3ccccc3[nH]2)cc1Cl` the pIC50 was 5.01 (MTT; 48 h).
`COc1cccc2c1C(=O)c1c(O)c3c(c(O)c1C2=O)C[C@@](O)(C(=O)CO)C[C@@H]3O[C@H]1C[C@H](N)[C@H](O)[C@H](C)O1` gave a pIC50 of 6.42 (resazurin; 72 h).
`C[C@H]1O[C@@H](n2cc(F)c(=O)[nH]c2=O)[C@H](O)[C@@H]1O` has a pIC50 of under 4.30 (CCK-8; 48 h).
For `COc1ccnc(Nc2ccc3ncnc(Nc4cccc(C(F)(F)F)c4)c3c2)c1`, the pIC50 was 5.18 (MTT; 24 h).
With `O=C1CCC2(Oc3cccc4cccc(c34)O2)c2c(O)ccc(O)c21` the pIC50 was under 4.60 (resazurin; 72 h).
With `CCn1c(-c2nnc(NC(=O)c3cc4c([nH]c5ccccc54)c(-c4ccc(OC)cc4)n3)s2)cc2ccccc21` the pIC50 was 5.03 (MTT; 72 h).
`CC(=O)O[C@H]1C(=O)[C@@]2(C)[C@H]([C@H](OC(=O)c3ccccc3)[C@]3(O)C[C@H](OC(=O)[C@H](O)[C@@H](NC(=O)c4ccccc4)c4ccccc4)C(C)=C1C3(C)C)[C@]1(OC(C)=O)CO[C@@H]1C[C@@H]2O` gave a pIC50 of 5.86 (MTT; 48 h).
For `COc1cc(-c2nc(C(=O)Nc3nnc(-c4cc5ccccc5n4C)s3)cc3c2[nH]c2ccccc23)cc(OC)c1OC`, the pIC50 was 5.14 (MTT; 72 h).
With `CC(=O)OC[C@H]1O[C@@H]([S-])[C@H](OC(C)=O)[C@@H](OC(C)=O)[C@@H]1OC(C)=O.CCP(CC)CC.[Au+]` the pIC50 was 5.80 (resazurin).
For `COc1cccc2c1C(=O)c1c(O)c3c(c(O)c1C2=O)C[C@@](O)(C(=O)CO)C[C@@H]3O[C@H]1C[C@H](N)[C@H](O)[C@H](C)O1`, the pIC50 was 6.35 (SRB).
With `COc1cccc2c1C(=O)c1c(O)c3c(c(O)c1C2=O)C[C@@](O)(C(=O)CO)C[C@@H]3O[C@H]1C[C@H](N)[C@H](O)[C@H](C)O1` the pIC50 was 5.37 (MTT).
`Cc1cc(NS(=O)(=O)c2ccc(NC(=O)COc3ccc(C(C)(C)c4ccccc4)cc3)cc2)nc(C)n1` has a pIC50 of 4.41 (MTT; 72 h).
`Cc1nc(Nc2ncc(C(=O)Nc3c(C)cccc3Cl)s2)cc(N2CCN(CCO)CC2)n1` gave a pIC50 of 4.71 (MTT; 48 h).
The pIC50 of `FC(F)(F)c1cccc(Nc2ncnc3ccc(Nc4ccccc4)cc23)c1` is reported as 4.81 (MTT; 24 h).
The pIC50 of `CC(C)CCC[C@@H](C)[C@H]1CC[C@H]2[C@@H]3CC=C4C[C@@H](O)CC[C@]4(C)[C@H]3CC[C@]12C` is reported as under 4.52 (resazurin; 72 h).
The pIC50 of `CCc1ccc(N2NC(=O)/C(=C/c3ccc(-c4ccc(S(=O)(=O)Nc5nccs5)cc4)o3)C2=O)cc1` is reported as 4.19 (MTT; 48 h).
The pIC50 of `COc1c(C)c(OC)c2c(c1C)OC(c1ccccc1)CC2=O` (stereo not drawn) is reported as under 4.30 (SRB; 72 h).
The pIC50 of `O=Cc1ccc(-c2ccc3ncnc(Nc4cccc(C(F)(F)F)c4)c3c2)cc1` is reported as 5.06 (MTT; 24 h).
With `CCOc1ccc(-c2nc3ccccc3n2Cc2ccccc2)cc1` the pIC50 was 4.68 (MTT).
`C[C@@H]1C[C@@H](c2cccc(F)c2)c2c(cc3ccccn23)C(=O)O1` (racemic) has a pIC50 of 4.28 (resazurin; 72 h).
With `Fc1ccc(-c2nc3ccccc3n2Cc2ccccc2)cc1` the pIC50 was 4.46 (MTT).
For `O=C(CSc1nc2ccc(N=Cc3ccc(Sc4nnnn4-c4ccccc4)o3)cc2s1)N1CCOCC1`, the pIC50 was 4.31 (MTT; 72 h).
With `CSc1ccc(-c2nc3ccc(C)cc3n2Cc2ccccc2)cc1` the pIC50 was 4.66 (MTT).
For `COc1cc([C@H]2C[C@@H](C)OC(=O)c3cc4ccccn4c32)cc(OC)c1OC` (racemic), the pIC50 was under 4.00 (resazurin; 72 h).
For `FC(F)(F)c1cccc(Nc2ncnc3ccc(-c4ccsc4)cc23)c1`, the pIC50 was 5.53 (MTT; 24 h).
`O=C(Nc1nnc(-c2cc3ccccc3[nH]2)s1)c1cc2c([nH]c3ccccc32)c(-c2ccccc2)n1` has a pIC50 of 5.40 (MTT; 72 h).
`COc1ccc(/C=C/C(=O)c2cc(Br)ccc(=O)c2O)cc1` gave a pIC50 of 5.26 (MTT; 48 h).
For `Cc1ccc2nc(-c3ccc(Cl)cc3)n(Cc3ccccc3)c2c1`, the pIC50 was 5.62 (MTT).
With `COc1ccc(-c2ccc3ncnc(Nc4cccc(C(F)(F)F)c4)c3c2)cc1` the pIC50 was 5.19 (MTT; 24 h).
For `COc1cc(OC)cc([C@H]2C[C@@H](C)OC(=O)c3cc4ccccn4c32)c1` (racemic), the pIC50 was 4.69 (resazurin; 72 h).
`Oc1ccc(-c2ccc3ncnc(Nc4cccc(C(F)(F)F)c4)c3c2)cc1` gave a pIC50 of 5.40 (MTT; 24 h).
`CC(=O)O[C@@]12CO[C@@H]1C[C@H](O)[C@@]1(C)C(=O)[C@H](O)C3=C(C)[C@@H](OC(=O)[C@H](O)[C@@H](NC(=O)OC(C)(C)C)c4ccccc4)C[C@@](O)([C@@H](OC(=O)c4ccccc4)[C@H]21)C3(C)C` gave a pIC50 of 8.66 (ATP luminescence; 72 h).
With `COc1ccc(Br)cc1/C=C/C(=O)c1ccc(NC(C)=O)cc1` the pIC50 was 5.52 (MTT; 48 h).
`O=C1C[C@@H](c2ccc(O)cc2)Oc2cc(O)cc(O)c21` gave a pIC50 of 5.53 (MTT; 48 h).
`COc1nc(SC)nc(OC)c1C(=O)/C=C/[c-]1cccc1.[Fe+2].c1cc[cH-]c1` gave a pIC50 of 5.03 (MTT; 72 h).
The pIC50 of `Oc1cccc(-c2ccc3ncnc(Nc4cccc(C(F)(F)F)c4)c3c2)c1` is reported as 4.85 (MTT; 24 h).
The pIC50 of `Cc1ccc2nc(-c3ccc([N+](=O)[O-])cc3)n(Cc3ccccc3)c2c1` is reported as 5.09 (MTT).
`C[C@H]1[C@@H](O)O[C@@H]2O[C@@]3(C)CC[C@H]4[C@H](C)CC[C@@H]1[C@@]24OO3` has a pIC50 of under 4.30 (CCK-8; 48 h).
With `CN(C)c1ccc(-c2nc3ccccc3[nH]2)cc1` the pIC50 was 4.54 (MTT; 48 h).
With `CC(C)=CCc1c(O)c(CC=C(C)C)c2oc3c(O)ccc(O)c3c(=O)c2c1O` the pIC50 was 4.77 (48 h).
`CC(=O)Nc1nc(C)c(-c2csc(Nc3ccccc3)n2)s1` gave a pIC50 of 4.91 (MTT; 48 h).
